High-throughput results deposited in PubChem BioAssay by Johns Hopkins Ion Channel Center.
TRPC4 act: opens the mouse TRPC4 cation channel. 310,000 tested, 0.49% active. AID 2237. B-score at 10 µM. HEK293 TRPC4beta/mu-opioid, Fluo4 calcium fluorescence; stronger effect = higher value;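 active means B-score above 5 SD of library B-scores, and initial fluorescence ratio not above library mean plus 5 SD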;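 further: positive B-score marks a calcium rise read as TRPC4 activation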
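Assay system: HEK293 cells stably co-expressing mouse TRPC4beta and mu-opioid receptor / Timing: Fluo4 dye loading 45 min at room temperature, 110 s recording / Signal: Fluo4 calcium-sensitive dye fluorescence, kinetic, 1 Hz baseline / Read-out: integrated baseline-normalised fluorescence ratio, converted to per-well B score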
TRPC6 activator: activators of mouse TRPC6 channel | HEK293-TRPC6 membrane potential dye fluorescence; stronger effect = higher value | Q61143 | 310,000 tested, 0.13% active | B-score at 10 µM;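 active means B-score of the integrated fluorescence ratio above library mean plus 3 SD, and starting fluorescence ratio within library mean plus 5 SD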;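 further: higher score means more depolarization so channel activation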
Target sequence (Q61143 whole entry, looked up): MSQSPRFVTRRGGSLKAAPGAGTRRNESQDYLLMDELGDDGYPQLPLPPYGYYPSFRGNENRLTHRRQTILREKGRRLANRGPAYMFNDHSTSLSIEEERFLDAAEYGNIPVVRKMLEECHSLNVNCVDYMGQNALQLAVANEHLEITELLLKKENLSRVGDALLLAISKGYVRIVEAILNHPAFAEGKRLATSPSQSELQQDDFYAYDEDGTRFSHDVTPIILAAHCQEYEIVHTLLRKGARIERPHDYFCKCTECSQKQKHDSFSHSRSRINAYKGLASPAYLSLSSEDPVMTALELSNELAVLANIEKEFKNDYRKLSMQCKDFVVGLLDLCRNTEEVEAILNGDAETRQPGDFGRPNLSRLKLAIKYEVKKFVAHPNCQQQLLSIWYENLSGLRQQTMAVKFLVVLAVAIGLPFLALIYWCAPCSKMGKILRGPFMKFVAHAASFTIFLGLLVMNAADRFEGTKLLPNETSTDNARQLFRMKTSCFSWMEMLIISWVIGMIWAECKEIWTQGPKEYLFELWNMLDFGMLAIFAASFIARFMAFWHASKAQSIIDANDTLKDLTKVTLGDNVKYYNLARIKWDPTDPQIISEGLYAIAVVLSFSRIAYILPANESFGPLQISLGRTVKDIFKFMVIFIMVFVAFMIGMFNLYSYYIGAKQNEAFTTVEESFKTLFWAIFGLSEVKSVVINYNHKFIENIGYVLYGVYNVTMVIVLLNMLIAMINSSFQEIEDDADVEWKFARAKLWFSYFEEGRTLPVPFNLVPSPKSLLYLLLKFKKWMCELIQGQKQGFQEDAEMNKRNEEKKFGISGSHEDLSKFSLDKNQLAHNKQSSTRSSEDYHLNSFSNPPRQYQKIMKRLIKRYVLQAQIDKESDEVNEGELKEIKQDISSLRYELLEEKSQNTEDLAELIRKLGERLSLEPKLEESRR
Kir21 inh: inhibitors of mouse Kir2.1 inward-rectifier potassium channel; HEK293-Kir2.1, FluxOR thallium flux fluorescence; stronger effect = lower value; B-score at 10 µM; 310,000 tested, 0.85% active;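 active means fluorescence ratio B-score at or below minus 3 SD of library scores, with starting-brightness B-score within 2 SD, cut at about -4.2 in these data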;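 further: channel flux triggered by added potassium and thallium sulfate stimulus; B-score of peak minus minimum fluorescence over baseline after thallium stimulus; more negative B-score means stronger Kir2.1 block with less thallium influx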
TRPC6 inhibitor: inhibitors of mouse TRPC6 channel. Q61143. HEK293-TRPC6, membrane potential dye, ACh-evoked depolarization; stronger effect = lower value. B-score at 10 µM. 310,000 tested, 1.1% active. AID 2553;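 active means B-score under library mean minus 3 SD, initial fluorescence not abnormally high, positive integrated signal ratio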;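 further: B-score derived from integrated fluorescence ratio over the kinetic read; more negative B-score means stronger inhibition of depolarization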
TRPC4 potent: allosterically enhances the mouse TRPC4 cation channel; 310,000 tested, 0.42% active; Q9QUQ5; HEK293 TRPC4beta/mu-opioid, DAMGO EC20, Fluo-4 Ca2+ flux; stronger effect = higher value; B-score at 10 µM;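 active means B-score of calcium response area above 5 SD of library B-scores, with initial fluorescence ratio within 5 SD of library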;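 further: B-score of integrated fluorescence ratio over time as area under calcium response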
TRPC4 inh: blocks the mouse TRPC4 cation channel; 300,000 tested, 0.39% active; B-score at 10 µM; HEK293 TRPC4beta/mu-opioid, DAMGO-evoked Fluo4 calcium flux; stronger effect = lower value; Q9QUQ5;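 active means B-score over 3 SD under the library average, no early fluorescence shift, positive overall ratio signal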
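Test system – stable TRPC4beta/mu-opioid receptor HEK293 cells · Probe or stimulus – DAMGO, a submaximal dose followed by a maximal one · Dosing – one concentration per compound · Signal – Fluo4 calcium fluorescence by kinetic imaging, 5 s 1 Hz baseline · Evaluation – per-well B score of integrated baseline-normalized Fluo4 ratio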
hERG ctr: hERG (human) inhibition as Kir2.1 counter-screen. shares compounds with Kir21 inh. hERG-expressing cells, thallium flux. inhibition, % at 10 µM. 320 tested, 20% active;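 further: host cells are CHO cells stably expressing hERG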
KCNK9 inh: human KCNK9 off-target activity of Kir2.1 blockers; inhibition, % at 10 µM; 320 tested, 5% active; shares compounds with Kir21 inh; KCNK9-expressing cells, ion flux inhibition
Kir21 ephys inh: mouse Kir2.1 inward rectifier channel inhibition; shares compounds with Kir21 inh; Kir2.1 cells, automated patch-clamp current inhibition; inhibition, % at 25 µM; 320 tested, 71% active
HEK293 TRPC6 ctr: parental HEK293 nonspecific activity of TRPC6 modulators. AID 488924. 2,400 tested, 51% active. membrane potential dye fluorescence. shares compounds with TRPC6 inhibitor. membrane potential signal change, % at 10 µM;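 active means membrane potential signal moves up or down beyond 5 SD from buffer-only wells, on both duplicate plates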
HEK293 MPD ctr 2: second counter-screen for TRPC6 modulators: effect in parental HEK293 cells. 2,400 tested, 14% active. inhibition, % at 10 µM. shares compounds with TRPC6 inhibitor. membrane potential dye fluorescence; after compound, maximal acetylcholine stimulation;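 active means membrane potential signal drops by more than 5 SD from the mean control signal, in both duplicate plates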;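 further: plate controls were acetylcholine ECmax control wells for no effect and buffer only wells for full effect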
TRPC4/MOR mod: selectivity of TRPC6 modulators against mouse TRPC4. shares compounds with TRPC6 inhibitor. HEK293 TRPC4/mu-opioid, membrane potential fluorescence. percent change from control (negative = decrease, positive = increase), % at 10 µM. 2,400 tested, 69% active. AID 488927;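 active means membrane potential signal moved up or down beyond 5 SD of buffer control wells, in both duplicate plates, actives on both sides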;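 further: plate controls were assay buffer wells for no effect and DAMGO maximal-effect wells for full effect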
TRPC4/MOR inh 2: second check of whether TRPC6 modulators also affect mouse TRPC4; shares compounds with TRPC6 inhibitor; HEK293 TRPC4/mu-opioid, membrane potential dye fluorescence; stimulated with maximal-effect DAMGO; inhibition, % at 10 µM; 2,400 tested, 55% active; AID 488928;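 active means drop in membrane potential signal beyond 5 SD of the control wells in both duplicate plates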;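 further: TRPC4 counter screen for TRPC6 hits run under conditions tuned for TRPC6 not TRPC4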
TRPC6 block conf: mouse TRPC6 inhibitor confirmation | 3,300 tested, 43% active | inhibition, % at 10 µM | HEK293-TRPC6, membrane potential dye, ACh-evoked depolarization | shares compounds with TRPC6 inhibitor | AID 488960;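 active means fluorescence ratio falls more than 5 SD below the full-stimulation control mean, in both duplicate runs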;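 further: integrated fluorescence ratio of peak minus minimum over baseline after agonist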
TRPC6 act confirm: confirmation of mouse TRPC6 activators; shares compounds with TRPC6 inhibitor; HEK293-TRPC6 membrane potential dye fluorescence, FDSS; activation, % at 10 µM; 2,800 tested, 11% active; AID 488961;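 active means ratio signal rise beyond 5 SD above unstimulated control wells' mean, seen in both duplicate runs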;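 further: plate controls were buffer EC0 wells for no effect and acetylcholine ECmax response for full effect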
Starred values were filed as active, the others as inactive; i = inactive; / = no result given. In the library only some 2.9% were active in any assay of this set; here they are far more common. Unless noted, how the calls were made is not given here.

SMILES	TRPC4 act	TRPC6 activator	Kir21 inh	TRPC6 inhibitor	TRPC4 potent	TRPC4 inh	hERG ctr	KCNK9 inh	Kir21 ephys inh	HEK293 TRPC6 ctr	HEK293 MPD ctr 2	TRPC4/MOR mod	TRPC4/MOR inh 2	TRPC6 block conf	others
CCCCCCCn1c(=N)n(CC(=O)c2ccco2)c2ccccc21	i	i	-10*	-5.3*	i	i	67%*	i	6.9%*	94%*	i	16%*	78%*	58%*	TRPC6 act confirm=i
CCCCCCCn1c(=N)n(CC(O)c2ccco2)c2ccccc21 (stereo not drawn)	i	i	-5.9*	-5.4*	i	i	70%*	i	i	235%*	i	44%*	93%*	70%*
CNCCC1Sc2ccccc2Oc2ccccc21 (stereo not drawn)	i	i	-5.9*	-5.6*	i	i	i	i	1.9%*	86%*	i	41%*	59%*	i
Cn1c(C(=O)NCCN2CCOCC2)cc2c(=O)n(C)c3ccccc3c21	i	i	0.01	i	i	i	/	/	/	/	/	/	/	/
CN(C)CCCN(C(=O)c1ccc2ccccc2c1)c1nc2cc3c(cc2s1)OCO3	i	i	-3.3	i	i	i	/	/	/	/	/	/	/	/
Cc1ccccc1Cn1c(=N)n(CC(O)c2ccco2)c2ccccc21 (stereo not drawn)	i	i	-5.9*	-5.2*	i	-6*	50%*	i	i	143%*	i	49%*	99%*	48%*
CCOC(=O)c1sc(N/N=C/c2cc(Br)c(O)c(OC)c2)nc1C	i	i	-1.2	i	i	i	/	/	/	/	/	/	/	/
CCC[N+]1(CC#CC(O)(c2ccccc2)C2CCCCC2)CCCCC1 (stereo not drawn)	i	i	-0.02	i	i	i	/	/	/	/	/	/	/	/
